From ChEMBL document CHEMBL3286336, “Design, synthesis and biological evaluation of hybrid bioisoster derivatives of N-acylhydrazone and furoxan groups with potential and selective anti-Trypanosoma cruzi activity” (Eur J Med Chem, 2014) come the findings set out here.

Test system in the first data set: not listed separately
The data set is described as follows: Efflux ratio of permeability from basolateral to apical side over apical to basolateral side in human Caco2 cells. The class given is ADME, cell-based. The conditions noted are these: Caco-2.
Turning to `Cc1c(/C=N/NC(=O)c2ccc([N+](=O)[O-])cc2)no[n+]1[O-]`, the efflux ratio was 0.87.
Turning to `O=C(N/N=C/c1c(-c2ccccc2)no[n+]1[O-])c1ccc([N+](=O)[O-])cc1`, the efflux ratio was 0.63.

For another data set, the target named is Cruzipain (Trypanosoma cruzi, UniProt P25779). The experiment in a line: Inhibition of Trypanosoma cruzi cruzain expressed in Escherichia coli M15/DH5alpha using Z-Phe-Arg-AMC as substrate by spectrofluorometry.
Cruzipain, sequence (P25779 whole entry): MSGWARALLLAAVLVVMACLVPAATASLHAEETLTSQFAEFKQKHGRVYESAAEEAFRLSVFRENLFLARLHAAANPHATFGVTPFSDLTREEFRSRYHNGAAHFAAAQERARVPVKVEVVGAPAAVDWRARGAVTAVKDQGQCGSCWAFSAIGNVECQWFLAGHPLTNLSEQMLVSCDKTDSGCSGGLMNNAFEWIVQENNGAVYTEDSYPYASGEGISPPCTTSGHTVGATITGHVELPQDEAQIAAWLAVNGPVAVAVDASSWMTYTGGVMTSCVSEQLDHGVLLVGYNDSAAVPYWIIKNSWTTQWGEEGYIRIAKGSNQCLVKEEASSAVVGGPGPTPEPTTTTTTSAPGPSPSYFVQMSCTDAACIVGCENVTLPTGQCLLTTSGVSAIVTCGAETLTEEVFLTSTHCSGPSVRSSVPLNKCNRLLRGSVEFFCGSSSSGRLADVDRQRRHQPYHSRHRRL
Conditions: not given
The method in brief: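 C-terminally truncated cruzain (0.64 nM) in 50 mM sodium phosphate, 100 mM NaCl, 5 mM EDTA, 5 mM DTT, pH 6.5, preincubated 5 min at room temperature with inhibitor before adding Z-Phe-Arg-AMC. AMC release followed by fluorescence (ex 355, em 460 nm). IC50 by nonlinear regression of activity relative to no-inhibitor control.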
For `Cc1c(/C=N/NC(=O)c2ccc([N+](=O)[O-])cc2)no[n+]1[O-]`, the IC50 was found to be 11.2 µM.
As to `O=C(N/N=C/c1c(-c2ccccc2)no[n+]1[O-])c1ccc([N+](=O)[O-])cc1`, the IC50 came out at 15.1 µM.

Test system in the next data set: not listed separately
The experiment in a line: Induction of NO release assessed as nitrite level.
Conditions: not given
The class given is physicochemical. The essentials: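 Indirect measurement on a Sievers NOA 280 nitric oxide analyser; compounds dissolved in DMSO (1 mg in 200 µL) and analysed in oxygenated medium. Nitrite anion, the NO degradation byproduct, quantified; result given as IC50.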
Regarding `Cc1c(/C=N/NC(=O)c2cccc([N+](=O)[O-])c2)no[n+]1[O-]`, the IC50 stood at 52 µM.
Same read-out and setting: the value for `Cc1c(/C=N/NC(=O)c2ccco2)no[n+]1[O-]` was 1220 µM; that for `Cc1c(/C=N/NC(=O)c2ccccc2)no[n+]1[O-]` was 210 µM.
As for `Cc1c(/C=N/NC(=O)Cc2ccccc2)no[n+]1[O-]`, the IC50 was 898 µM.
Consider `Cc1c(/C=N/NC(=O)c2ccc(Br)cc2)no[n+]1[O-]`, for which the IC50 worked out at 102 µM.
Consider `Cc1c(/C=N/NC(=O)c2ccc(Cl)cc2)no[n+]1[O-]`, for which the IC50 worked out at 56 µM.
In the case of `Cc1c(/C=N/NC(=O)c2ccc([N+](=O)[O-])cc2)no[n+]1[O-]`, the IC50 came to 242 µM.
Consider `Cc1c(/C=N/NC(=O)c2ccccc2Nc2ccccc2)no[n+]1[O-]`, for which the IC50 turned out to be 124 µM.
Same read-out and setting: as for `O=C(N/N=C/c1c(-c2ccccc2)no[n+]1[O-])c1ccco1`, the figure is 867 µM.
Regarding `O=C(N/N=C/c1c(-c2ccccc2)no[n+]1[O-])c1ccc(Cl)cc1`, the IC50 was determined as 4230 µM.
The same measure, in the same setting: the value for `O=C(N/N=C/c1c(-c2ccccc2)no[n+]1[O-])c1ccc(Br)cc1` was 601 µM; that for `O=C(N/N=C/c1c(-c2ccccc2)no[n+]1[O-])c1cccc([N+](=O)[O-])c1` was 912 µM; that for `O=C(N/N=C/c1c(-c2ccccc2)no[n+]1[O-])c1ccccc1` was 132 µM.
`O=C(N/N=C/c1c(-c2ccccc2)no[n+]1[O-])c1ccc([N+](=O)[O-])cc1`: the IC50 is 110 µM.
Still for that read-out and setting: as for `O=C(Cc1ccccc1)N/N=C/c1c(-c2ccccc2)no[n+]1[O-]`, the figure is 33.4 µM.

Test system in the next data set: not listed separately
The data set is described as follows: Permeability across apical to basolateral side in human Caco2 cells. It is filed as ADME, cell-based. The conditions noted are these: Caco-2, read-out: permeability. The essentials:
(§1)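 Caco-2 grown 21 days on Transwell filters (seeded 5 × 10⁴ cells/cm²); monolayer integrity checked by TEER and fluorescein, metoprolol, amoxicillin markers. […] compound in HBSS pH 7.4 dosed A→B and B→A, basolateral pH 7.4, 37 °C, orbital shaking 25 rpm. Quantified by HPLC-UV 254 nm (C18, 35 °C, phosphate pH 3.5/acetonitrile 50:50). Papp = (VR·ΔQ/Δt)/(A·C0), using only receiver concentrations under 10% of donor.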
Take `Cc1c(/C=N/NC(=O)c2ccc([N+](=O)[O-])cc2)no[n+]1[O-]`: the Papp A→B turned out to be 43.2 ×10⁻⁶ cm/s.
Take `O=C(N/N=C/c1c(-c2ccccc2)no[n+]1[O-])c1ccc([N+](=O)[O-])cc1`: the Papp A→B came out at 0.82 ×10⁻⁶ cm/s.

The subject of the next data set is HepG2. The data set is described as follows: Cytotoxicity against human HepG2 cells after 24 hrs by XTT assay. The class given is cell-based. The settings on record: HepG2, 24 h. The method in brief:
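Cells kept in DMEM with 10% FCS, penicillin/streptomycin and bicarbonate at 37 °C, 5% CO2; plated at 5 × 10⁴ cells/well 24 h before treatment. Exposed 24 h to […] in DMSO (final 0.44% v/v). After two PBS washes, XTT reagent added for 1 h at 37 °C; OD 450 nm minus 690 nm, normalized to medium-only controls.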
Regarding `Cc1c(/C=N/NC(=O)c2ccc([N+](=O)[O-])cc2)no[n+]1[O-]`, the 50% inhibitory concentration (IC50) stood at 80.9 µM.
On to `O=C(N/N=C/c1c(-c2ccccc2)no[n+]1[O-])c1ccc([N+](=O)[O-])cc1`, for which the IC50 was 45.5 µM.
In turn, `O=C(Cn1ccnc1[N+](=O)[O-])NCc1ccccc1` [BENZNIDAZOLE] displayed an IC50 of 28.1 µM.

Test system in another data set: not listed separately
The experiment in a line: Permeability across basolateral to apical side in human Caco2 cells. The class given is ADME, cell-based. The conditions noted are these: Caco-2, read-out: permeability. The method in brief:
as §1
As for `Cc1c(/C=N/NC(=O)c2ccc([N+](=O)[O-])cc2)no[n+]1[O-]`, the Papp B→A came to 37.6 ×10⁻⁶ cm/s.
As for `O=C(N/N=C/c1c(-c2ccccc2)no[n+]1[O-])c1ccc([N+](=O)[O-])cc1`, the Papp B→A came to 0.52 ×10⁻⁶ cm/s.

Test system in a further data set: not listed separately
The experiment in a line: Selectivity index, ratio of IC50 for human HepG2 cells to IC50 for Trypanosoma cruzi Tulahuen C2C4. The class given is toxicity, cell-based. The settings on record: read-out: Ratio IC50. The essentials: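 SI computed as XTT cytotoxicity IC50 divided by amastigote IC50.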
For `Cc1c(/C=N/NC(=O)c2ccc([N+](=O)[O-])cc2)no[n+]1[O-]`, the selectivity ratio came to 28.1.
With `O=C(N/N=C/c1c(-c2ccccc2)no[n+]1[O-])c1ccc([N+](=O)[O-])cc1`, the selectivity ratio worked out at 15.7.
Still for that read-out and setting: as for `O=C(Cn1ccnc1[N+](=O)[O-])NCc1ccccc1` [BENZNIDAZOLE], the figure is 18.7.

In another data set the test system is Trypanosoma cruzi. The data set is described as follows: Trypanocidal activity against Trypanosoma cruzi Tulahuen C2C4 amastigotes infected in rat L6 cells after 4 days. The settings on record: Tulahuen C2C4, L6, 96 h. The class given is functional, organism-based.
`Cc1c(/C=N/NC(=O)c2cccc([N+](=O)[O-])c2)no[n+]1[O-]` returned a half-maximal inhibitory concentration (IC50) of 9.94 µM.
For the molecule `Cc1c(/C=N/NC(=O)c2ccco2)no[n+]1[O-]`, 6.7 µM corresponded to half-maximal inhibition (IC50).
Molecule `Cc1c(/C=N/NC(=O)c2ccccc2)no[n+]1[O-]` registered an IC50 of over 100 µM.
Molecule `Cc1c(/C=N/NC(=O)Cc2ccccc2)no[n+]1[O-]` yielded an IC50 of over 100 µM.
As for `Cc1c(/C=N/NC(=O)c2ccc(Br)cc2)no[n+]1[O-]`, half-maximal inhibition (IC50) required 27.4 µM.
Take `Cc1c(/C=N/NC(=O)c2ccc(Cl)cc2)no[n+]1[O-]`: half-maximal inhibition (IC50) was put at 14.3 µM.
`Cc1c(/C=N/NC(=O)c2ccc([N+](=O)[O-])cc2)no[n+]1[O-]` returned an IC50 of 2.88 µM.
For the molecule `Cc1c(/C=N/NC(=O)c2ccccc2Nc2ccccc2)no[n+]1[O-]`, half-maximal inhibition (IC50) required 5.69 µM.
Take `O=C(N/N=C/c1c(-c2ccccc2)no[n+]1[O-])c1ccco1`: the IC50 turned out to be 8.12 µM.
On to `O=C(N/N=C/c1c(-c2ccccc2)no[n+]1[O-])c1ccc(Cl)cc1`, for which the IC50 was over 100 µM.
`O=C(N/N=C/c1c(-c2ccccc2)no[n+]1[O-])c1ccc(Br)cc1` had a concentration for half-maximal inhibition (IC50) of over 100 µM.
In the case of `O=C(N/N=C/c1c(-c2ccccc2)no[n+]1[O-])c1cccc([N+](=O)[O-])c1`, half-maximal inhibition (IC50) was put at 15.3 µM.
In turn, `O=C(N/N=C/c1c(-c2ccccc2)no[n+]1[O-])c1ccccc1` registered an IC50 of over 100 µM.
In turn, `O=C(N/N=C/c1c(-c2ccccc2)no[n+]1[O-])c1ccc([N+](=O)[O-])cc1` had a 50% inhibitory concentration (IC50) of 2.9 µM.
The molecule `O=C(Cc1ccccc1)N/N=C/c1c(-c2ccccc2)no[n+]1[O-]` showed an IC50 of 9.1 µM.
On the same count and under the same terms, the value for `O=C(Cn1ccnc1[N+](=O)[O-])NCc1ccccc1` [BENZNIDAZOLE] was 1.5 µM.
